The source made the active and inactive calls. The rule behind the calls is not given here.
What was measured:
Kasumi 1 = assay: Cytotoxicity against human Kasumi-1 cells after 72 hrs by alamar blue assay; assay type: functional, cell-based
How it was run: (§1)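 Alamar Blue (resazurin) viability assay: attached cells (SKBr3) plated at 8000/well, suspension cells (Kasumi-1) at 20000/well, left 24 h at 37 °C, then drug added in triplicate for 72 h. Alamar Blue 50 μM added, fluorescence read 6 h later (ex 530, em 580 nm). Growth inhibition versus control corrected for time-zero population; IC50 = concentration giving 50% growth inhibition.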

MOLM-13 [1] = assay: Induction of apoptosis in human MOLM13 cells assessed as caspase 3/7 activation after 16 hrs by fluorescence assay; assay type: functional, cell-based
How it was run: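 MOLM-13 cells at 30000/well in RPMI, held up to 24 h (37 °C, 5% CO2), then exposed 16 h to compound or DMSO. Buffer with 10 mM HEPES pH 7.5, 2 mM EDTA, 0.1% CHAPS and 25 μM Z-DEVD-R110 substrate added; fluorescence read once signal stabilized. Percent apoptotic increase calculated relative to control cells.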

[2] = molecular target: Heat shock protein HSP 90-beta (Homo sapiens) (UniProt P08238); assay: Displacement of GM-Cy3B from HSP90 in human SKBR3 cells after 24 hrs by fluorescence polarization assay; conditions: SK-BR-3
SK-BR-3 [3] = assay: Induction of apoptosis in human SKBR3 cells assessed as c-PARP cleavage by Western blotting analysis; assay type: functional
How it was run: (§2)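 Cells (SKBr3, MDA-MB-468, MiaPaCa-2 in DME/F12; MOLM-13 in RPMI; 10% FBS) grown to 60–70% confluence, then given inhibitor or DMSO. Lysis in 50 mM Tris pH 7.4, 150 mM NaCl, 1% NP-40. Protein measured by BCA, and client proteins or cleaved PARP detected by immunoblotting with peroxidase-conjugated secondary antibody.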

SK-BR-3 [4] = assay: Inhibition of HSP70 in human SKBR3 cells assessed as Raf-1 degradation by Western blotting analysis; assay type: cell-based; how it was run: as §2
SK-BR-3 [5] = assay: Inhibition of HSP70 in human SKBR3 cells assessed as HER2 degradation by Western blotting analysis; assay type: cell-based; how it was run: as §2
[6] = Cytotoxicity against human SKBR3 cells after 72 hrs by alamar blue assay; assay type: functional, SK-BR-3; how it was run: as §1
[7] = molecular target: Receptor-type tyrosine-protein kinase FLT3 (Homo sapiens) (UniProt P36888); assay: Inhibition of HSP70 in human MOLM13 cells assessed as mutant FLT3 degradation at 1 to 20 uM by Western blotting analysis; assay type: cell-based; conditions: MOLM-13; how it was run: as §2
MIA PaCa-2 [8] = assay: Inhibition of HSP70 in human MIAPaCa2 cells assessed as AKT degradation at 1 to 20 uM by Western blotting analysis; assay type: cell-based; how it was run: as §2
[9] = test system: Heat shock 70 kDa protein (Homo sapiens); assay: Inhibition of HSP70 in human SKBR3 cells assessed as inhibition of HSP70-HOP-HSP90 complex formation after 24 hrs by Western blotting analysis; conditions: SK-BR-3
MOLM-13 [10] = assay: Inhibition of HSP70 in human MOLM13 cells assessed as STAT5 degradation at 1 to 20 uM by Western blotting analysis; assay type: cell-based; how it was run: as §2
MIA PaCa-2 [11] = assay: Inhibition of HSP70 in human MIAPaCa2 cells assessed as Raf-1 degradation at 1 to 20 uM by Western blotting analysis; assay type: cell-based; how it was run: as §2
HEK293 [12] = assay: Inhibition of human HSP70 expressed in HEK293 cells assessed as inhibition of refolding of heat denatured luciferase at 10 uM incubated for 1 hr followed by heat treatment measured after 2 hrs by Western blotting analysis; assay type: cell-based
How it was run: (§3)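 HEK293 cells cotransfected with C-terminal HA-luciferase plus N-terminal Flag-human Hsp70 or control vector. Two days later: cycloheximide 50 μg/mL, compound at 10 μM added just before 1 h at 45 °C, then recovery at 37 °C up to 2 h. Triton X-100 lysates cleared at 20000g; luciferase activity normalized to protein, expressed as % of pre-heat-shock activity; soluble proteins immunoblotted.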

MDA-MB-468 [13] = assay: Inhibition of HSP70 in human MDA-MB-468 cells assessed as Raf-1 degradation at 0.5 to 25 uM by Western blotting analysis; assay type: cell-based; how it was run: as §2
MIA PaCa-2 [14] = assay: Inhibition of HSP70 in human MIAPaCa2 cells assessed as STAT-3 degradation at 1 to 20 uM by Western blotting analysis; assay type: cell-based; how it was run: as §2
MDA-MB-468 [15] = assay: Inhibition of HSP70 in human MDA-MB-468 cells assessed as STAT-3 degradation at 0.5 to 25 uM by Western blotting analysis; assay type: cell-based; how it was run: as §2
HEK293 [16] = assay: Inhibition of HSP70 in HEK293 cells assessed as inhibition of refolding of heat denatured luciferase at 10 uM incubated for 1 hr followed by heat treatment measured after 2 hrs by Western blotting analysis; assay type: cell-based; conditions: Homo sapiens; how it was run: as §3
[17] = Homo sapiens, Kasumi 1, 72 h, read-out: IC50
[18] = Homo sapiens, MOLM-13, 16 h, read-out: IC50

Heat shock protein HSP 90-beta (Homo sapiens), sequence (P08238 whole entry): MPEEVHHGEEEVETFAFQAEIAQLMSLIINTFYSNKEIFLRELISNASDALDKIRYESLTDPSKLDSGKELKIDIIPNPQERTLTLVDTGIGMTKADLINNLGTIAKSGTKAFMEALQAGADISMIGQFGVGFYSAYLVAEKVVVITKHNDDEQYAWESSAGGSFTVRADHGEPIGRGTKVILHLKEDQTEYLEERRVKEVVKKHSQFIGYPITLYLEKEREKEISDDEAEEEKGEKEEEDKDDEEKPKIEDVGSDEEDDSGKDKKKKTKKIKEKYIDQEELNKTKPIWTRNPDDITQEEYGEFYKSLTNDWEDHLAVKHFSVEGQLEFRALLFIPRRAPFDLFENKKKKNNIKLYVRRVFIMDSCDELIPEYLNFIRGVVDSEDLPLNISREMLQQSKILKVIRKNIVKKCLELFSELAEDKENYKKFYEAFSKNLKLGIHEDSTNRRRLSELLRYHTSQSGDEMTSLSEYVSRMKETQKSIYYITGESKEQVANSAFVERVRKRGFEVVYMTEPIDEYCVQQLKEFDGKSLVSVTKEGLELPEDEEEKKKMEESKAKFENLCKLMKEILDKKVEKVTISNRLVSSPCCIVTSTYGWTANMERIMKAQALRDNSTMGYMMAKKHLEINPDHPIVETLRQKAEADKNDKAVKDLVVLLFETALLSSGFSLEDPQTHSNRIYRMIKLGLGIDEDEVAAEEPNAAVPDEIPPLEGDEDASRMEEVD
Receptor-type tyrosine-protein kinase FLT3 (Homo sapiens), sequence (P36888 whole entry): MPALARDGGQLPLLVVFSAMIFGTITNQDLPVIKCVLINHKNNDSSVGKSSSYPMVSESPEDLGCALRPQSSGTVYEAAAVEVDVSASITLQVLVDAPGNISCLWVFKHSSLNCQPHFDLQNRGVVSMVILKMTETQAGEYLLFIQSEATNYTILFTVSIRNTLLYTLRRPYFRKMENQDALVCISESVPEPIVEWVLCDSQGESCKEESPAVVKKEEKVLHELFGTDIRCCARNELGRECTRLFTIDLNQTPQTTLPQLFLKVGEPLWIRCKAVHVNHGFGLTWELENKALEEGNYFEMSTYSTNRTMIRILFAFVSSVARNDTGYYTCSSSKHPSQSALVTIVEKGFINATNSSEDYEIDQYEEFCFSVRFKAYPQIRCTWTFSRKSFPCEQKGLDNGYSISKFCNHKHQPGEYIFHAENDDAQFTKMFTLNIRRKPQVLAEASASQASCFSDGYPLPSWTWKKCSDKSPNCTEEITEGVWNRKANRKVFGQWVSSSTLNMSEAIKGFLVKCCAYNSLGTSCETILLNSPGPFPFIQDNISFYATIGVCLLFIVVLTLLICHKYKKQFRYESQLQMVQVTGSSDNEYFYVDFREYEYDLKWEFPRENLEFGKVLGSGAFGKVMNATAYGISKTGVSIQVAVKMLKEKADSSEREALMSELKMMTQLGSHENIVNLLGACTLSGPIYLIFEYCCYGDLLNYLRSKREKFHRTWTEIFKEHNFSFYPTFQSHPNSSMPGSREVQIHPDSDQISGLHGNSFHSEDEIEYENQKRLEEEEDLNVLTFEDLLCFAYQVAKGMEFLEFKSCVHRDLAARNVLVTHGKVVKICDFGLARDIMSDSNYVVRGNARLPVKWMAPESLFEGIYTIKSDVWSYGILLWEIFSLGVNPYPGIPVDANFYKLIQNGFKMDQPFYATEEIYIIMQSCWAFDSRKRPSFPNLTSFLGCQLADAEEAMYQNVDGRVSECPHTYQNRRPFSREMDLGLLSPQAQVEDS

| Compound | IC50 (Kasumi 1; [17]) | IC50 (MOLM-13 [1]; [18]) | INH [2] | INH (SK-BR-3 [3]) | INH (SK-BR-3 [4]) | INH (SK-BR-3 [5]) | GI [6] | other results |
| --- | --- | --- | --- | --- | --- | --- | --- | --- |
| Cc1nc(N2CCN(C)CC2)nc(C)c1Sc1nccc(NC(=O)C2CC2)n1 | 60.5 µM | 68 µM | – | – | – | – | – | – |
| CCC(=O)Nc1ccnc(Sc2c(C)nc(N3CCN(C)CC3)nc2C)n1 | – | 98 µM | – | – | – | – | – | – |
| COc1nc(N2CCN(C)CC2)nc(OC)c1Sc1cccc(NC(=O)C2CCC2)c1 | 47.2 µM | 60 µM | > 250 µM | 75 µM | 45 µM | 70 µM | 70 µM | – |
| CCC(=O)Nc1cccc(Sc2ccc(N3CCN(C)CC3)nc2OC)c1 | – | 39 µM | – | – | – | – | – | – |
| C=CC(=O)Nc1cc(N)nc(Sc2c(OCC)nc(N3CCN(C)CC3)nc2OCC)n1 | – | – | > 500 µM | 1.5 µM | 2.5 µM | 1 µM | 1.1 µM | – |
| COc1nc(N2CCN(C)CC2)nc(OC)c1Sc1nc(N)cc(NC(=O)CCN(C)C)n1 | 14.7 µM | 25 µM | > 500 µM | 75 µM | 50 µM | 70 µM | – | – |
| Cc1nc(N2CCN(C)CC2)nc(C)c1Sc1nccc(NC(=O)c2ccco2)n1 | 30.3 µM | 32 µM | > 250 µM | 30 µM | 25 µM | 25 µM | 30 µM | – |
| CN1CCN(c2ncc(Sc3cccc(NC(=O)CN)c3)c(OCc3ccncc3)n2)CC1 | 10.7 µM | 7.8 µM | – | – | – | – | – | – |
| CCC(=O)Nc1ccnc(Sc2ccc(N3CCN(C)CC3)nc2OC)n1 | – | 102 µM | – | – | – | – | – | – |
| COc1nc(N2CCN(C)CC2)ccc1Sc1nccc(NC(=O)C2CC2)n1 | 58.5 µM | 63 µM | – | – | – | – | – | – |
| CN1CCN(c2ncc(Sc3cccc(NC(=O)c4ccccc4)c3)c(OCc3ccccc3)n2)CC1 | 3.1 µM | 4.1 µM | – | – | – | – | – | – |
| CN1CCN(c2ncc(Sc3cccc(NC(=O)CN)c3)c(-c3ccccc3)n2)CC1 | 20.8 µM | 25.2 µM | – | – | – | – | – | – |
| CC(C)C(N)C(=O)Nc1cccc(Sc2cnc(N3CCN(C)CC3)nc2OCc2ccccc2)c1 (stereo not given) | 3.1 µM | 2.4 µM | – | – | – | – | – | – |
| C=CCC(=O)Nc1cccc(Sc2c(OC)nc(N3CCN(C)CC3)nc2OC)c1 | – | 65 µM | – | – | – | – | – | – |
| CCC(=O)Nc1ccnc(Sc2c(OC)nc(N3CCN(C)CC3)nc2OC)n1 | – | 142 µM | – | – | – | – | – | – |
| COc1nc(N2CCN(C)CC2)ccc1Sc1cccc(NC(=O)CN)c1 | 19.1 µM | 21 µM | – | – | – | – | – | – |
| CCOc1nc(N2CCN(C)CC2)nc(OCC)c1Sc1nc(N)cc(NC(=O)CC)n1 | 51.4 µM | 37 µM | > 250 µM | 80 µM | 70 µM | 50 µM | 55 µM | – |

| Compound | IC50 (Kasumi 1; [17]) | IC50 (MOLM-13 [1]; [18]) | INH [2] | INH (SK-BR-3 [3]) | INH (SK-BR-3 [4]) | INH (SK-BR-3 [5]) | GI [6] | other results |
| --- | --- | --- | --- | --- | --- | --- | --- | --- |
| CCC(=O)Nc1cccc(Sc2c(OC)nc(N3CCN(C)CC3)nc2OC)c1 | – | 65 µM | > 500 µM | 75 µM | 80 µM | 75 µM | 55 µM | – |
| CN1CCN(c2ccc(Sc3cccc(NC(=O)CN)c3)c(O)n2)CC1 | – | > 250 µM | – | – | – | – | – | – |
| CC(=O)Nc1cccc(Sc2cnc(N3CCN(C)CC3)nc2OCc2ccccc2)c1 | 5.2 µM | 10.2 µM | – | – | – | – | – | – |
| COc1nc(N2CCN(C)CC2)ccc1Sc1cccc(NC(=O)c2ccccc2)c1 | 4.7 µM | 20 µM | > 250 µM | 25 µM | 20 µM | 19 µM | 20 µM | – |
| COc1nc(N2CCN(C)CC2)nc(OC)c1Sc1nc(N)cc(NC(C)=O)n1 | – | 165 µM | > 500 µM | 180 µM | 150 µM | 125 µM | – | – |
| CCOc1nc(N2CCN(C)CC2)nc(OCC)c1Sc1nc(N)cc(NC(=O)C2CC2)n1 | – | 95 µM | – | – | – | – | – | – |
| CN1CCN(c2ncc(Sc3cccc(NC(=O)C4CCCN4)c3)c(OCc3ccccc3)n2)CC1 (stereo not given) | 2.9 µM | 1.7 µM | – | – | – | – | – | – |
| COc1nc(N2CCN(C)CC2)ncc1Sc1cccc(NC(=O)CN)c1 | 25.2 µM | 13 µM | > 500 µM | 19 µM | 15 µM | 18 µM | 15 µM | – |
| COc1nc(N2CCN(C)CC2)nc(OC)c1Sc1nccc(NC(C)=O)n1 | – | 150 µM | – | – | – | – | – | – |
| CN1CCN(c2ncc(Sc3cccc(NC(=O)CN)c3)c(OCc3ccccc3)n2)CC1 | 2.3 µM | 1.9 µM | > 500 µM | 1.5 µM | 1.2 µM | 1.5 µM | 2.1 µM | inhibition [7]: Active; inhibition (MIA PaCa-2 [8]): Active; inhibition [9]: Dose-dependent effect; inhibition (MOLM-13 [10]): Active; inhibition (MIA PaCa-2 [11]): Active; inhibition (HEK293 [12]): Active; inhibition (MDA-MB-468 [13]): Active; inhibition (MIA PaCa-2 [14]): Active; inhibition (MDA-MB-468 [15]): Active; inhibition (HEK293 [16]): Active |
| COc1nc(N2CCN(C)CC2)nc(OC)c1Sc1cccc(NC(=O)c2ccccc2)c1 | 8.1 µM | 8 µM | 497 µM | 7.5 µM | 10 µM | 7.5 µM | 8 µM | – |
| CC(N)C(=O)Nc1cccc(Sc2cnc(N3CCN(C)CC3)nc2OCc2ccccc2)c1 (stereo not given) | 4.8 µM | 2 µM | – | – | – | – | – | – |
| CCCCCCCC(=O)Nc1cc(N)nc(Sc2c(OC)nc(N3CCN(C)CC3)nc2OC)n1 | – | > 50 µM | > 500 µM | >25 µM | > 25 µM | > 25 µM | – | – |
| COc1nc(N2CCN(C)CC2)ccc1Sc1cccc(NC(=O)C2CC2)c1 | 36.4 µM | 32 µM | – | – | – | – | – | – |
| C=CC(=O)Nc1ccnc(Sc2c(C)nc(N3CCN(C)CC3)nc2C)n1 | – | – | > 500 µM | 5 µM | 5 µM | 4 µM | 1.8 µM | – |
| COc1nc(N2CCN(C)CC2)nc(OC)c1Sc1cccc(NC(=O)CN)c1 | 22.5 µM | 18 µM | > 500 µM | 40 µM | 20 µM | 20 µM | 25 µM | – |
| COc1nc(N2CCN(C)CC2)nc(OC)c1Sc1cccc(NC(=O)C2CCCCC2)c1 | – | – | – | – | – | – | – | IC50 (Kasumi 1; kasumi 1): ND(Insoluble); IC50 (MOLM-13 [1]; molm-13): ND(Insoluble) |
